Laboratory results taken from ChEMBL document CHEMBL1153046, “Synthesis and antitumor activity of substituted triazolo[4,3-a]pyrimidin-6-sulfonamide with an incorporated thiazolidinone moiety” (2009).

Assays:
Type in all cases: functional
[1] = system: HT-29; assay: Growth inhibition of human HT-29 cells after 48 hrs by sulforhodamine B assay; conditions: HT-29, 48 h
In short: (§1)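 NCI 60-cell-line panel. Cells are grown in RPMI1640 with 5% fetal calf serum and 2 mM L-glutamine, seeded at a density set by growth characteristics, and preincubated 24 h. Compound is tested at a minimum of five concentrations at 10-fold dilution, with 48 h continuous exposure. Viability is read by sulforhodamine B protein assay. GI50, TGI and LC50 come from dose-response curves.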

[2] = system: NCI-H460; assay: Growth inhibition of human NCI-H460 cells after 48 hrs by sulforhodamine B assay; conditions: NCI-H460, 48 h; in short: as §1
[3] = system: K562; assay: Growth inhibition of human K562 cells after 48 hrs by sulforhodamine B assay; conditions: K562, 48 h; in short: as §1
[4] = system: HCC 2998; assay: Growth inhibition of human HCC2998 cells after 48 hrs by sulforhodamine B assay; conditions: HCC 2998, 48 h; in short: as §1
[5] = system: MDA-MB-231; assay: Growth inhibition of human MDA-MB-231 cells after 48 hrs by sulforhodamine B assay; conditions: MDA-MB-231, 48 h; in short: as §1
[6] = system: DU-145; assay: Growth inhibition of human DU145 cells after 48 hrs by sulforhodamine B assay; conditions: DU-145, 48 h; in short: as §1
[7] = system: EKVX; assay: Growth inhibition of human EKVX cells after 48 hrs by sulforhodamine B assay; in short: as §1
[8] = system: KM12; assay: Growth inhibition of human KM12 cells after 48 hrs by sulforhodamine B assay; conditions: KM12, 48 h; in short: as §1
[9] = system: NCI-H226; assay: Growth inhibition of human NCI-H226 cells after 48 hrs by sulforhodamine B assay; conditions: NCI-H226, 48 h; in short: as §1
[10] = system: SNB-19; assay: Growth inhibition of human SNB19 cells after 48 hrs by sulforhodamine B assay; conditions: SNB-19, 48 h
In short: (§2)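 NCI 60-cell-line panel (nine cancer types), with cells grown in RPMI1640 plus 5% fetal calf serum and 2 mM L-glutamine. Cells are seeded at a density that depends on the line and preincubated 24 h. Compounds are then applied at a minimum of five 10-fold dilutions over a 5-log range with 48 h continuous exposure. Viability is read by SRB protein assay, and GI50 is derived from dose-response curves in units of 10^-5 M.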

[11] = system: SF-295; assay: Growth inhibition of human SF295 cells after 48 hrs by sulforhodamine B assay; conditions: SF-295, 48 h; in short: as §1
[12] = system: NCI-H322M; assay: Growth inhibition of human NCI-H322M cells after 48 hrs by sulforhodamine B assay; in short: as §1
[13] = system: U-251; assay: Growth inhibition of human U251 cells after 48 hrs by sulforhodamine B assay; conditions: U-251, 48 h; in short: as §2
[14] = system: A498; assay: Growth inhibition of human A498 cells after 48 hrs by sulforhodamine B assay; conditions: A498, 48 h; in short: as §1
[15] = system: MDA-MB-435; assay: Growth inhibition of human MDA-MB-435 cells after 48 hrs by sulforhodamine B assay; conditions: MDA-MB-435, 48 h; in short: as §1
[16] = system: HCT-116; assay: Growth inhibition of human HCT116 cells after 48 hrs by sulforhodamine B assay; conditions: HCT-116, 48 h; in short: as §1
[17] = system: RXF 393; assay: Growth inhibition of human RXF393 cells after 48 hrs by sulforhodamine B assay; conditions: RXF 393, 48 h; in short: as §1
[18] = Growth inhibition of human Hs 578T cells after 48 hrs by sulforhodamine B assay; in short: as §1
[19] = system: SF-539; assay: Growth inhibition of human SF539 cells after 48 hrs by sulforhodamine B assay; conditions: SF-539, 48 h; in short: as §1
[20] = system: HL-60(TB); assay: Growth inhibition of human HL-60(TB) cells after 48 hrs by sulforhodamine B assay; conditions: HL-60, 48 h
In short: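 NCI 60-cell-line panel. Cells were grown in RPMI1640 with 5% fetal calf serum and 2 mM L-glutamine, seeded at a density suited to each line, and preincubated 24 h. Compounds were tested at a minimum of five concentrations at 10-fold dilutions over a 5-log range, with 48 h continuous exposure. Growth was read by sulforhodamine B protein staining, and GI50 was taken from dose-response curves.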

[21] = Growth inhibition of human […] cells after 48 hrs by sulforhodamine B assay; in short: as §1
[22] = system: MOLT-4; assay: Growth inhibition of human MOLT4 cells after 48 hrs by sulforhodamine B assay; conditions: MOLT-4, 48 h; in short: as §1
[23] = system: A549; assay: Growth inhibition of human A549 cells after 48 hrs by sulforhodamine B assay; conditions: A549, 48 h; in short: as §1
[24] = system: OVCAR-8; assay: Growth inhibition of human OVCAR8 cells after 48 hrs by sulforhodamine B assay; conditions: OVCAR-8, 48 h; in short: as §1
[25] = system: CCRF-CEM; assay: Growth inhibition of human CCRF-CEM cells after 48 hrs by sulforhodamine B assay; in short: as §1
[26] = system: SK-MEL-2; assay: Growth inhibition of human SK-MEL-2 cells after 48 hrs by sulforhodamine B assay; conditions: SK-MEL-2, 48 h; in short: as §1
[27] = system: IGROV-1; assay: Growth inhibition of human IGROV1 cells after 48 hrs by sulforhodamine B assay; conditions: IGROV-1, 48 h; in short: as §1
[28] = system: UACC-257; assay: Growth inhibition of human UACC257 cells after 48 hrs by sulforhodamine B assay; conditions: UACC-257, 48 h; in short: as §2
[29] = system: MCF7; assay: Growth inhibition of human MCF7 cells after 48 hrs by sulforhodamine B assay; conditions: MCF7, 48 h; in short: as §1
[30] = read-out: LC50 (the source's name)

SMILES: COc1ccc(/C=N/c2nc3[nH]nc(C)n3c(=O)c2S(=O)(=O)NN2C(=O)C(CN3CCN(C)CC3)SC2c2ccc(OC)cc2)cc1 (centres undefined)
- GI50 [1]: 34.7 µM
- GI50 [2]: 16.4 µM
- TGI [2]: 46.7 µM
- GI50 [3]: 13 µM
- LC50 [3]: 63.3 µM
- TGI [3]: 28.7 µM
- GI50 [4]: 8.59 µM
- LC50 [4]: 71.9 µM
- TGI [4]: 22.5 µM
- GI50 [5]: 12.2 µM
- LC50 (50% lethal concentration) [5]: 88.6 µM
- TGI [5]: 32.9 µM
- GI50 [6]: 11.8 µM
- LC50 (concentration giving 50% net cell kill) [6]: 86.6 µM
- TGI [6]: 32 µM
- GI50 [7]: 25.9 µM
- TGI [7]: 60.3 µM
- GI50 [8]: 24.8 µM
- GI50 [9]: 12.4 µM
- LC50 (concentration killing 50% of cells) [9]: 75.7 µM
- TGI [9]: 30.6 µM
- GI50 [10]: 25.7 µM
- TGI [10]: 72.5 µM
- GI50 [11]: 16.8 µM
- LC50 (concentration killing 50% of cells) [11]: 76.8 µM
- TGI [11]: 35.9 µM
- GI50 [12]: 21.1 µM
- TGI [12]: 51.1 µM
- GI50 [13]: 17.6 µM
- LC50 [13]: > 100 µM
- TGI [13]: 45.2 µM
- GI50 [14]: 12.9 µM
- LC50 (concentration giving 50% net cell kill) [14]: 60.9 µM
- TGI [14]: 28.1 µM
- GI50 [15]: 24.1 µM
- TGI [15]: 64.6 µM
- GI50 [16]: 5.89 µM
- LC50 (concentration killing 50% of cells) [16]: 71.5 µM
- TGI [16]: 47.2 µM
- GI50 [17]: 10.2 µM
- TGI [17]: 31.1 µM
- CC50 [17, 30]: 95.1 µM
- GI50 [18]: 13 µM
- LC50 (concentration killing 50% of cells) [18]: 88.7 µM
- TGI [18]: 34 µM
- GI50 [19]: 6.5 µM
- LC50 [19]: 61.2 µM
- TGI [19]: 21.8 µM
- GI50 [20]: 28.2 µM
- LC50 [20]: > 100 µM
- TGI [20]: 86.8 µM
- GI50 [21]: 14.1 µM
- TGI [21]: 39 µM
- CC50 [21, 30]: > 100 µM
- GI50 [22]: 17.8 µM
- TGI [22]: 58.9 µM
- CC50 [22, 30]: > 100 µM
- GI50 [23]: 13.4 µM
- TGI [23]: 50.8 µM
- GI50 [24]: 7.82 µM
- TGI [24]: 47.2 µM
- GI50 [25]: 17.2 µM
- TGI [25]: 49.2 µM
- GI50 [26]: 21.3 µM
- LC50 (concentration killing 50% of cells) [26]: 99.4 µM
- TGI [26]: 46.1 µM
- GI50 [27]: 21 µM
- LC50 [27]: 93.9 µM
- TGI [27]: 44.4 µM
- GI50 [28]: 21.6 µM
- LC50 [28]: 92.3 µM
- TGI [28]: 44.7 µM
- GI50 [29]: 15.3 µM
- TGI [29]: 47.8 µM
